Screening data: PubChem, several laboratories
HIF activator: HIF pathway transcriptional activators, primary screen, cell-based, U2OS HRE-luciferase, luminescence; U2OS HRE-luciferase reporter; normalized: DMSO 0%, desferrioxamine 100%; activation, % at 7.5 µM (by protocol); hit rate 0.32% among 300,000; AID 1910, 2009;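 active = mean activation of at least 10% of the iron chelator positive control signal, with at least half of replicates also reaching 10%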
Rad51 HR inh: human RAD51 strand exchange inhibitors, primary screen, biochemical, fluorescence. DNA repair protein RAD51 homolog 1 (Homo sapiens), Q06609. hRad51 DNA strand exchange, fluorescence dequenching. inhibition, % at 10 µM. hit rate 0.085% among 200,000. AID 1385, 2008;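 active = inhibition above 40% at the single screening dose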;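 also: 0% = DMSO control wells and 100% = blanks with heterologous ssDNA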
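Material: hRad51 filaments on single-stranded DNA; Reagent: Donor/quencher-labelled 47-bp dsDNA substrate; Compound: 10 µM final, single point; Schedule: 37 °C 15-min filament assembly, 30-min compound preincubation, 15-min exchange; Technique: FRET fluorescence, excitation 485 nm, emission 520 nm; Benchmarks: control wells and blank wells on each plate.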
TAG inh: inhibitors of triacylglycerol accumulation, primary screen, cell-based, uHTS, fluorescence, H9c2 | H9c2 cells, Nile Red lipid (TAG) fluorescence; cells loaded with 200 µM oleic acid | hit rate 0.66% among 230,000 | inhibition, % at 12.5 µM;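 active = pattern-corrected inhibition of lipid staining of at least 50% with the nuclear-stain viability signal not falling by more than 50%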;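 also: 0% = DMSO wells and 100% = triacsin C control wells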
Hsp70 activator: Hsp70 transcriptional activators, primary screen, cell-based, HeLa, Hsp70 promoter luciferase, luminescence, 10 µM; HeLa Hsp70 promoter luciferase reporter; scaled: vehicle 0, proteasome-inhibitor control 100%; activation, % at 10 µM; hit rate 0.04% among 200,000; AID 1203, 2008;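 active = activation above the mean across all tested compounds plus 3 SD, cutoff set per campaign, cut at about 5.5% in these data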;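 also: 100% = MG132 at 30 µM as the positive control and 0% = DMSO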
FXN GAA850 act: FXN promoter activators, primary screen, cell-based, luciferase luminescence, HEK293 lucGAA850 | activation, % at 6 µM | HEK293 lucGAA850 FXN promoter luciferase reporter, 24 h; percent of 10 µM SAHA response | hit rate 0.56% among 360,000;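 active = activation above the average of all compounds screened plus 3 SD, cutoff fixed separately per campaign, cut at about 7.5% in these data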;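 also: 0% = DMSO wells and 100% = 10 µM SAHA wells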
ABHD5 PLIN5 PPI: ABHD5-PLIN5 interaction inhibitors, primary screen, cell lysate, split luciferase complementation, luminescence. Split G. princeps luciferase complementation, 4 h. inhibition, % at 4 µM. hit rate 0.78% among 360,000;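 active = inhibition above the mean inhibition across every tested compound plus 3 SD, cut at about 22% in these data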;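 also: 0% = DMSO only wells and the 100% control is not disclosed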
Target sequence (Q00G26 whole entry, looked up): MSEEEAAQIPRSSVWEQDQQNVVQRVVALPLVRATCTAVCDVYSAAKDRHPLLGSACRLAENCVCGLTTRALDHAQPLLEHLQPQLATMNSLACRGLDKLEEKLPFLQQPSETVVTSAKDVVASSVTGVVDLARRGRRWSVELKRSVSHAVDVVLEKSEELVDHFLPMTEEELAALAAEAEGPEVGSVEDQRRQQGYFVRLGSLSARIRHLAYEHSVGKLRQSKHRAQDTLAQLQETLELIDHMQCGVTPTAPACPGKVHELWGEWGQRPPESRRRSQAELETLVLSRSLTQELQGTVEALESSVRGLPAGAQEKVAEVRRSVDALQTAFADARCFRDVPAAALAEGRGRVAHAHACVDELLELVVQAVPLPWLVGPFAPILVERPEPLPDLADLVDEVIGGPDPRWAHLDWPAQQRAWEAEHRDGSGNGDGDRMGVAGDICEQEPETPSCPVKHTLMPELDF
Target sequence (Q8WTS1 whole entry, looked up): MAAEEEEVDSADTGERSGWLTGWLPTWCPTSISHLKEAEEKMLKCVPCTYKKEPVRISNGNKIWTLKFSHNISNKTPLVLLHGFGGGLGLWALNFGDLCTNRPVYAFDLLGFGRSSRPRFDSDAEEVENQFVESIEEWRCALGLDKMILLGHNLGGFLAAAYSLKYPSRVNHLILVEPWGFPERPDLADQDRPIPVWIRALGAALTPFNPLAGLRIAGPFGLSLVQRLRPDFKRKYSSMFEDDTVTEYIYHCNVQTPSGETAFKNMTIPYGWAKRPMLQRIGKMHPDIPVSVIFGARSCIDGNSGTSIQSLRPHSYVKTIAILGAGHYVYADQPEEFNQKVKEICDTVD
Starred values were filed as active, the others as inactive. Rows were chosen to be rich in hits. Some 1.9% of all compounds tested hit in one or more screens of this group.

For CCOC(=O)c1nc2sc(C)c(C)c2c(=O)[nH]1 the results were HIF activator 0.0, Rad51 HR inh 7.7, Hsp70 activator -0.1, FXN GAA850 act 1.3 and ABHD5 PLIN5 PPI 4.2.
Screening CC(OC(=O)c1cc(=O)[nH]c2ccccc12)C(=O)NC1CCCC1 (stereo unspecified) returned TAG inh -8.5, FXN GAA850 act 1.0 and ABHD5 PLIN5 PPI -0.6.
For CC(=O)c1cc2c(cc1NS(=O)(=O)c1ccc(F)cc1)OCO2 the results were HIF activator 2.1, Rad51 HR inh 13.3, TAG inh 2.1, Hsp70 activator -0.2, FXN GAA850 act 0.2 and ABHD5 PLIN5 PPI 1.5.
For C/C(=N\NC(=O)CSCc1cccc(Br)c1)c1ccc([N+](=O)[O-])cc1 the results were HIF activator 0.3, Rad51 HR inh 4.2, TAG inh -13.2, Hsp70 activator -0.3, FXN GAA850 act 2.8 and ABHD5 PLIN5 PPI -2.6.
COC(=O)CN1C(=O)[C@H]2[C@@H](c3ccc(C)o3)N3C(=O)CN(CC4CC4)C(=O)[C@@]3(Cc3ccccc3)[C@H]2C1=O was read as HIF activator 286.7*, TAG inh -17.0, FXN GAA850 act 1.3 and ABHD5 PLIN5 PPI 0.9.
Screening CCCN(CC(=O)Nc1ccccc1OC)CC(=O)c1c(N)n(Cc2ccccc2)c(=O)n(C)c1=O returned TAG inh -11.8, FXN GAA850 act -0.7 and ABHD5 PLIN5 PPI -0.4.
`CCN(CC)S(=O)(=O)c1ccc(N2CCOCC2)c(NC(=O)c2ccc3ccccc3c2)c1` gave HIF activator -0.2, Rad51 HR inh 7.2, Hsp70 activator 0.0, FXN GAA850 act 1.8 and ABHD5 PLIN5 PPI 6.0.
CN1CCN(C(c2ccc(Cl)cc2)c2cc(Cl)c3cccnc3c2O)CC1 (stereo unspecified) was read as HIF activator 4.8, FXN GAA850 act 0.0 and ABHD5 PLIN5 PPI 0.3.
For COc1cccc(/C=N/Nc2cc(Cl)nc(C)n2)c1O the results were HIF activator 3.2, Rad51 HR inh -2.5, TAG inh 20.1, Hsp70 activator -0.5, FXN GAA850 act 4.4 and ABHD5 PLIN5 PPI 11.5.
For CC(C)N1CCc2c(sc(NC(=O)C3CCCCC3)c2C(N)=O)C1 the results were HIF activator 1.3, TAG inh 14.6, FXN GAA850 act -0.2 and ABHD5 PLIN5 PPI 9.9.
Cc1sc2nc(CSCC(=O)Nc3ccc(Cl)cc3F)[nH]c(=O)c2c1C was read as TAG inh 11.9, FXN GAA850 act 1.7 and ABHD5 PLIN5 PPI -13.4.
`O=C(CN1C(=O)C(=O)N(Cc2ccccc2)C1=O)Nc1ccc(OC(F)F)cc1` gave TAG inh 17.1, FXN GAA850 act 0.2 and ABHD5 PLIN5 PPI 4.0.
Screening O=C(COc1ccccc1)N(Cc1cccc(F)c1)C1CCS(=O)(=O)C1 (stereo unspecified) returned HIF activator 18.4*, FXN GAA850 act -0.2 and ABHD5 PLIN5 PPI -4.1.
Screening NC(=O)c1c(NC(=O)CSc2nnc(Cc3ccccc3)n2Cc2ccco2)sc2c1CCC2 returned HIF activator -0.3, Rad51 HR inh 2.8, Hsp70 activator 0.0, FXN GAA850 act -2.4 and ABHD5 PLIN5 PPI -5.0.
Screening COc1cc2sc(-c3ccc(S(C)(=O)=O)cc3)c(C(=O)NCCCCO)c2cc1OC returned TAG inh 4.5, FXN GAA850 act 0.4 and ABHD5 PLIN5 PPI 6.0.
`O=C(Nc1ccc2nc([C@@H]3O[C@H](CO)[C@@H](O)[C@H](O)[C@H]3O)[nH]c2c1)NC(c1ccccc1)c1ccccc1` gave TAG inh -6.8, FXN GAA850 act -0.3 and ABHD5 PLIN5 PPI 3.6.
For Cc1cc(-c2ccc(S(=O)(=O)N3CCCCC3)s2)on1 the results were HIF activator -1.3, FXN GAA850 act 0.7 and ABHD5 PLIN5 PPI 0.9.
Screening C/C(=N\O)C(=O)Nc1ccccc1 returned HIF activator 231.3*, Rad51 HR inh 3.3, TAG inh -6.9, FXN GAA850 act 1.8 and ABHD5 PLIN5 PPI 3.9.
For O=C(COC(=O)CC1SC(N2CCCC2)=NC1=O)Nc1c(F)c(F)c(F)c(F)c1F (stereo unspecified) the results were TAG inh 15.3, FXN GAA850 act 1.6 and ABHD5 PLIN5 PPI 4.7.
Screening CC(Oc1ccc2c3c(c(=O)oc2c1)CCCC3)C(=O)NCC(O)c1ccccc1 (stereo unspecified) returned HIF activator 63.7*, FXN GAA850 act -4.0 and ABHD5 PLIN5 PPI 1.4.
For Oc1ccccc1C=NN=Cc1ccccc1Cl the results were TAG inh -5.4, FXN GAA850 act 5.1 and ABHD5 PLIN5 PPI 9.8.
CCn1cc([N+](=O)[O-])c(C(=O)N2N=C(c3ccc4ccccc4c3)CC2c2ccccc2O)n1 (stereo unspecified) was read as HIF activator 0.8, Rad51 HR inh -1.5, TAG inh 71.1*, Hsp70 activator -0.2, FXN GAA850 act 1.5 and ABHD5 PLIN5 PPI 7.5.
Cc1ccc2nc(NNC(=O)c3ccc(S(=O)(=O)N4CCc5ccccc5C4)cc3)sc2c1 was read as HIF activator 98.7*, Rad51 HR inh -3.3, TAG inh 19.0, Hsp70 activator -0.5, FXN GAA850 act -3.2 and ABHD5 PLIN5 PPI 33.8*.
CCCCC(=O)N(C)c1c(C)nc2ccc(C(=O)N3CCN(S(=O)(=O)CC)CC3)cn12 was read as TAG inh 6.3, FXN GAA850 act 0.6 and ABHD5 PLIN5 PPI 0.2.
Screening CCNc1ccc(Br)cc(C(=O)/C=C/c2c(Cl)cccc2Cl)c1=O returned HIF activator 1.0, Rad51 HR inh -46.9, Hsp70 activator 0.2, FXN GAA850 act -0.1 and ABHD5 PLIN5 PPI 44.1*.
`Cc1sc(NC(=O)c2ccco2)c(CN2CCC(C)CC2)c1C` gave HIF activator 51.0*, Rad51 HR inh 8.6, TAG inh -13.0, Hsp70 activator -0.2, FXN GAA850 act -1.7 and ABHD5 PLIN5 PPI -5.2.
COc1ccc(OC)c(NC(=O)CCNC(=O)N2CC(=O)Nc3ccccc32)c1 was read as TAG inh 22.1, FXN GAA850 act -0.9 and ABHD5 PLIN5 PPI 7.8.
Screening CC(C)(C)NC(=O)C[C@H]1C[C@H](C(=O)N2CCOCC2)[C@@]2(CCC3CCCC3)c3[nH]c4cc(-c5ccco5)ccc4c3CCN2C1=O returned TAG inh 44.5, FXN GAA850 act 0.1 and ABHD5 PLIN5 PPI 31.9*.
For COCCNc1nc(NCCNC(C)=O)c2sc(-c3ccccc3)cc2n1 the results were TAG inh 10.4, FXN GAA850 act 1.1 and ABHD5 PLIN5 PPI 1.3.
For FC(F)(F)c1ccc(CSc2ccccn2)cc1 the results were HIF activator 10.0*, Rad51 HR inh 16.9, TAG inh 1.4, FXN GAA850 act -0.7 and ABHD5 PLIN5 PPI -1.7.
COc1ccc(Cn2c(SCc3ccccc3C)nc3cc(OC)c(OC)cc3c2=N)cc1 was read as HIF activator -7.4, Rad51 HR inh 1.7, TAG inh 59.4*, Hsp70 activator -0.2, FXN GAA850 act -6.0 and ABHD5 PLIN5 PPI 15.3.
For CC(CNc1ccc(Cl)cc1)(CNc1ccc(Cl)cc1)[N+](=O)[O-] the results were TAG inh 1.7, FXN GAA850 act -0.8 and ABHD5 PLIN5 PPI -2.1.
Screening CCOC(=O)C1=C(C(=O)OCC)c2ccc(OC)c(OC)c2C1 returned TAG inh 10.2, FXN GAA850 act 4.1 and ABHD5 PLIN5 PPI 6.7.
